The source of these data is article PMC4966677 (ACS infectious diseases, 2015).

Molecules are shown by their SMILES. Where “and” joins values, the source holds several entries; their conditions need not be identical. Equal entries are not always repeated.

One data set deals with M. tuberculosis H37Rv. In words: Microplate Alamar Blue assay. Conditions: for In vitro anti-Mtb activity MABA-MIC H37Rv: Minimum Inhibitory Concentration, strain H37Rv; for Activity in standard MIC assay (in words): strain not given. Type of data set: cell-based, Mycobacterium tuberculosis. Background: Resazurin is reduced to fluorescent resorufin, in cell work by metabolically active cells.

The next data set deals with M. tuberculosis Erdman. In words: Microplate Alamar Blue assay. The class given is cell-based, Mycobacterium tuberculosis. Conditions: Minimum Inhibitory Concentration, strain Erdman.
Another data set deals with Mtb-infected macrophages. In words: Growth inhibition of Mtb in IFN-γ-activated J774 macrophages. The class given is cell-based, Mycobacterium tuberculosis. The settings on record: read-out: In vitro anti-Mtb activity, Mtb-infected macrophages (IC90); IC90 in macrophages activated with γ-interferon.
A short description of data set [1]: Oral pharmacokinetics in guinea pig plasma. Type of data set: in vivo. The settings on record: for AUCALL / CMAX / Clearance / Half-life / TMAX / VD (Volume of distribution): oral; for Oral bioavailability (in words): guinea pigs, oral dosing.
Data set [2] in a line: Tolerability in guinea pigs during the efficacy study. Type of data set: in vivo, guinea pig. The settings on record: L01-Z08 20 mg/kg and L335-M34 50 mg/kg once daily alone or in combination for 6 weeks.
Data set [3] deals with Human PTP panel: PTP1B, TC-PTP, SHP1, SHP2, FAp1, Lyp, Meg2, HePTP, laforin, VHX, VHR, LMWPTP, Cdc14A, PTPα, LAR, CD45, PTPRG. In words: Human PTP panel selectivity, pNPP assay. Type of data set: biochemical. In short, it runs like this: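 Each PTP expressed in and purified from E. coli, used at 5 nM final. The reaction is started by adding enzyme to pNPP, set at that PTP's Km, plus varying test compound concentrations. It is stopped after 15 min with 5N NaOH. p-Nitrophenol is read at 405 nm, corrected with a no-enzyme control. IC50 is fit to AI/A0 = IC50/(IC50+[I]).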

The subject of the next data set is Mtb H37Rv. Nature of the data set: Chronic TB infection model in guinea pigs, lung CFU. Type of data set: in vivo. Conditions: added to the standard regimen HRZ, guinea pig lungs, after 6 weeks of treatment.
The target in the next data set is mPTPA (Mycobacterium tuberculosis, UniProt P9WIA1).
Another data set deals with mPTPB (Mycobacterium tuberculosis, UniProt I6WXK4).
Where [4] appears, read: guinea pig, Co-admin: L335M34 50 mg/kg and L01Z08 20 mg/kg together.
The mark [5] stands for this setting: guinea pig, Single (given alone), L335M34 50 mg/kg, L01Z08 20 mg/kg.

mPTPB, sequence (I6WXK4 whole entry, looked up): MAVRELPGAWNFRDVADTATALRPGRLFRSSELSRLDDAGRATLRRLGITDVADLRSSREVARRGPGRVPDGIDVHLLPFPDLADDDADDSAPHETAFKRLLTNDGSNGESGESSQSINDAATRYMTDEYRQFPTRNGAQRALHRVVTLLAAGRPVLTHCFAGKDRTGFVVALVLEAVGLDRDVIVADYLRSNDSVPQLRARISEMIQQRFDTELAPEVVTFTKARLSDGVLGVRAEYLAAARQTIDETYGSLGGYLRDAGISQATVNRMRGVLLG
mPTPA, sequence (P9WIA1 whole entry): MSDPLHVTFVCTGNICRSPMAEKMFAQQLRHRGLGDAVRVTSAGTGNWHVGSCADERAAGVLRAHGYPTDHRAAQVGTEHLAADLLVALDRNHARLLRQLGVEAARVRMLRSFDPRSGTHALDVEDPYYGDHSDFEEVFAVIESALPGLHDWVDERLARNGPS

For orientation: IC90 means the concentration needed for an effect of 90%. `O=C(O)c1cc2c(C#Cc3cccc(C(F)(F)F)c3)c(-c3ccccc3)oc2cc1O` [Compound L01-Z08]: in the data set on M. tuberculosis H37Rv, the “In vitro anti-Mtb activity MABA-MIC H37Rv” value was >10 >10 uM and the “Activity in standard MIC assay (in words)” value was “inactive”. Moreover, the “In vitro anti-Mtb activity MABA-MIC Erdman” value with M. tuberculosis Erdman is reported as >10 >10 uM. Also, the IC90 in the data set on Mtb-infected macrophages was < 5000 nM. In data set [1] (setting [4]), the AUCALL stood at 28161.76 ng·h/mL, the CMAX was 3059.668 ng/mL, the Clearance was determined as 11.6927 mL/min/kg and the Half-life stood at 6.141 h. In addition, in data set [1] (setting [4]), the TMAX worked out at 1.587 h and the “VD (Volume of distribution)” value was found to be 6215.132. In data set [1] (setting [5]), this compound came in with an AUCALL of 13166.89 ng·h/mL, a CMAX of 1870.43 ng/mL, a Clearance of 25.3079 mL/min/kg and a Half-life of 5.512 h. Besides, in [1] (setting [5]), the TMAX stood at 1.587 h and the “VD (Volume of distribution)” value is 12074.939. Further, the “Oral bioavailability (in words)” value in data set [1] is listed as “good oral bioavailability”. Further, the Signs of toxicity result in data set [2] is “no overt signs of toxicity”.
For orientation: IC50 means the concentration that inhibits the measured activity by half. By Ki is commonly meant a dissociation constant, usually derived from enzyme kinetics or from competition with a known ligand. As for `Cc1c(Br)cc(NC(=O)CS(=O)(=O)O)cc1Br` [Compound L335-M34], the “Activity against a panel of human PTPs” value in [3] (at concentrations below 3 μM) was “no significant activity”. Further, the “Fold selectivity vs. PTP panel” value in data set [3] (panel of 17 human PTPs) is >20 fold. In addition, in the data set on M. tuberculosis H37Rv, the “In vitro anti-Mtb activity MABA-MIC H37Rv” value is reported as >10 >10 uM and the “Activity in standard MIC assay (in words)” value was “devoid of activity”. Also, the “In vitro anti-Mtb activity MABA-MIC Erdman” value in the data set with M. tuberculosis Erdman is recorded as >10 >10 uM. Further, the IC90 in the data set on Mtb-infected macrophages was determined as 1380 nM. Moreover, in data set [1] (setting [4]), the AUCALL is 52752.61 ng·h/mL, the CMAX is 7064.956 ng/mL, the Clearance was found to be 15.8339 mL/min/kg and the Half-life was determined as 4.16 h. Also, in [1] (setting [4]), the TMAX came out at 2.5 h and the “VD (Volume of distribution)” value stood at 5702.19. Further, in data set [1] (setting [5]), the AUCALL came out at 54406.61 ng·h/mL, the CMAX is 5142.47 ng/mL, the Clearance worked out at 15.291 mL/min/kg and the Half-life stood at 5.197 h. Further, in data set [1] (setting [5]), the TMAX is 2.5 h and the “VD (Volume of distribution)” value turned out to be 6878.467. Besides, the “Time plasma concentration stays 10-fold in excess of biochemical IC50” value in data set [1] (guinea pig, single oral dose, L335-M34 50 mg/kg, L01-Z08 20 mg/kg) was 12–14 hours and 12–24 hours. Further, the “Oral bioavailability (in words)” value in data set [1] is given as “good oral bioavailability”. Moreover, the “Further reduction of mean lung CFU relative to HRZ” value in the data set on Mtb H37Rv worked out at 0.17 log10. For the same compound, the Signs of toxicity entry in [2] is “no overt signs of toxicity”. For the same compound, at mPTPA, the “Mode of mPTPA inhibition” value was “reversible and competitive inhibitor”. The IC50 on mPTPA (read-out: Biochemical potency against target (IC50, nM) mPTPA, pH 7) was 160 nM. Further, the inhibition constant (Ki) at mPTPA (read-out: Ki for mPTPA) came out at 56 ± 2 nM. On mPTPB, the “Activity against mPTPB” value is “no significant activity” and the “Fold selectivity vs. mPTPA/B (mPTPA inhibitor over mPTPB)” value is >20 fold. At mPTPB (read-out: Biochemical potency against target (IC50, nM) mPTPB, pH 7), the 50% inhibitory concentration (IC50) is > 3200 nM.
